Assay results: ChEMBL document CHEMBL4732181, “Pyrazolo[3,4-d]pyrimidine-based dual EGFR T790M/HER2 inhibitors: Design, synthesis, structure-activity relationship and biological activity as potential antitumor and anticonvulsant agents” (Eur J Med Chem, 2021)
Active and inactive are the calls of the source. No cut-off for these calls is given here.

What was measured:
HCT-116 [1] = test: Induction of cell cycle arrest in human HCT-116 cells assessed as cell accumulation at G2/M phase at IC50 concentration after 24 hrs by propidium iodide staining based flow cytometric analysis (reference value: 15.39%); type: functional
HCT-116 [2] = test: Induction of apoptosis in human HCT-116 cells assessed as increase in late apoptotic cells at IC50 concentration after 24 hrs by annexin-V-FITC/PI staining based flow cytometric analysis; type: functional
Mus musculus [3] = test: Anticonvulsant activity against mouse model of LiCa/pilocarpine-induced status epilepticus assessed as total power density at 20 mg/kg, po for 10 days by EEG method relative to control; type: functional; details: time 10 day
Summary of the method: (§1)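 Male mice (20-30 g), five per group, dosed orally once daily for 10 days. Status epilepticus was then induced with LiCa (3 mEq/kg i.p.), atropine sulfate (1 mg/kg i.p.) 30 min before pilocarpine, and pilocarpine HCl (300 mg/kg i.p.) 2 h after LiCa. Normal controls received oral distilled water. Comparators were untreated SE, phenytoin and lamotrigine. One-way ANOVA with Tukey post-hoc; mean ± SD.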

Mus musculus [4] = test: Anticonvulsant activity against mouse model of LiCa/pilocarpine-induced status epilepticus assessed as amplitude at 20 mg/kg, po for 10 days by EEG method relative to control; type: functional; details: time 10 day; summary of the method: as §1
Mus musculus [5] = test: Anticonvulsant activity against mouse model of LiCa/pilocarpine-induced status epilepticus assessed as delta at 20 mg/kg, po for 10 days by EEG method relative to control; type: functional; details: time 10 day; summary of the method: as §1
HCT-116 [6] = test: Induction of apoptosis in human HCT-116 cells assessed as increase in caspace-9 protein expression at IC50 concentration after 24 hrs by ELISA; type: functional
Summary of the method: (§2)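 Cells treated at IC50 for 24 h and lysed in cell extraction buffer. Lysate diluted in standard diluent buffer and human caspase-3, -7, -9, Bax and Bcl-2 quantified by immunoassay kit (pg/mL). Fold change calculated against untreated control cells.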

[7] = target: T1, Receptor tyrosine-protein kinase erbB-2 (Homo sapiens, UniProt P04626); test: Inhibition of HER2 (unknown origin) at 10 uM relative to control
T1 sequence (P04626 whole entry): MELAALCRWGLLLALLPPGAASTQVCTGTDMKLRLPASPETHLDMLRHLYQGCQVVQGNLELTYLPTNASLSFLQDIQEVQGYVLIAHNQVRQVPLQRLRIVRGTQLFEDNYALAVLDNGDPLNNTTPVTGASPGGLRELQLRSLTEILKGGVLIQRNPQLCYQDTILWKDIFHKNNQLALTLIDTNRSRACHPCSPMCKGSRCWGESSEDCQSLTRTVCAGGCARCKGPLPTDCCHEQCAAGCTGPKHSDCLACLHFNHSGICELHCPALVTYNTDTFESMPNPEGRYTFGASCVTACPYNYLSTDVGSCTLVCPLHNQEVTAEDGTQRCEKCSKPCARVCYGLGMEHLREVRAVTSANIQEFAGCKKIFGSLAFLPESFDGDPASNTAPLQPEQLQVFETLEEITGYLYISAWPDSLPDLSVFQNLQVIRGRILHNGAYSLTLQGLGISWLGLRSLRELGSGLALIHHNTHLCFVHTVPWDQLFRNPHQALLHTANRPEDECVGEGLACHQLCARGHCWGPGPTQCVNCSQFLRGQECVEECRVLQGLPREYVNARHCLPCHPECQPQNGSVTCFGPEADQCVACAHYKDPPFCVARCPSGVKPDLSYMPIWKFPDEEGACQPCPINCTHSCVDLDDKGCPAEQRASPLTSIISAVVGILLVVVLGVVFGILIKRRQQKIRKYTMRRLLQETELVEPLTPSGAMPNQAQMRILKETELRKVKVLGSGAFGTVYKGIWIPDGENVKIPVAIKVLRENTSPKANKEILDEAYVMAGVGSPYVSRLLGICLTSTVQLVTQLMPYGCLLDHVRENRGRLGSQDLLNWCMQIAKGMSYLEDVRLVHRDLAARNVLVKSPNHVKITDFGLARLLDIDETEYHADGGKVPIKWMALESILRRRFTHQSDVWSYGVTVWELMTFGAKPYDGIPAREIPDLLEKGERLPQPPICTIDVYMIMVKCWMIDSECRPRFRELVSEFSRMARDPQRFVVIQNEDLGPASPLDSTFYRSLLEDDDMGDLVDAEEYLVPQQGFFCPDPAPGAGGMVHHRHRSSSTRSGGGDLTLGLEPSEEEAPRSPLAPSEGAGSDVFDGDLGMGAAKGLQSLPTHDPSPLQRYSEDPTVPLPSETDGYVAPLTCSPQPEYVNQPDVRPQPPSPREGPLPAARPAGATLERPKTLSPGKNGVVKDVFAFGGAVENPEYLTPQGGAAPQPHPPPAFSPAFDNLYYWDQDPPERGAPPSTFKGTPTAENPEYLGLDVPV
Summary of the method: (§3)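 Cell-free immunoassay kit measuring EGFR T790M/HER2 kinase inhibition. Percent inhibition screened at 10 µM. IC50 obtained from four concentrations (0.01-10 µM) by fitting E(%) = Emax/(1+[I]/ID50) to a dose-response curve. Mean of two independent replicates.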

HCT-116 [8] = test: Induction of apoptosis in human HCT-116 cells assessed as early apoptotic cells at IC50 concentration after 24 hrs by annexin-V-FITC/PI staining based flow cytometric analysis (reference value: 0.34%); type: functional
HCT-116 [9] = test: Induction of apoptosis in human HCT-116 cells assessed as increase in Bax protein expression at IC50 concentration after 24 hrs by ELISA; type: functional; summary of the method: as §2
HCT-116 [10] = test: Induction of apoptosis in human HCT-116 cells assessed as increase in Bax/Bcl-2 ratio at IC50 concentration after 24 hrs by ELISA; type: functional, cell-based; summary of the method: as §2
Mus musculus [11] = test: Anticonvulsant activity against mouse model of LiCa/pilocarpine-induced status epilepticus assessed as Glutamate level in brain at 20 mg/kg, po for 10 days by ELISA relative to control; type: functional; details: time 10 day; summary of the method: as §1
Mus musculus [12] = test: Anticonvulsant activity against mouse model of LiCa/pilocarpine-induced status epilepticus assessed as power pV2 at 20 mg/kg, po for 10 days by EEG method relative to control; type: functional; details: time 10 day; summary of the method: as §1
HCT-116 [13] = test: Induction of cell cycle arrest in human HCT-116 cells assessed as cell accumulation at G1 phase at IC50 concentration after 24 hrs by propidium iodide staining based flow cytometric analysis (reference value: 46.95%); type: functional
HCT-116 [14] = test: Induction of apoptosis in human HCT-116 cells assessed as increase in caspace-7 protein expression at IC50 concentration after 24 hrs by ELISA; type: functional; summary of the method: as §2
HCT-116 [15] = test: Induction of apoptosis in human HCT-116 cells assessed as increase in caspace-3 protein expression at IC50 concentration after 24 hrs by ELISA; type: functional; summary of the method: as §2
Mus musculus [16] = test: Anticonvulsant activity against mouse model of LiCa/pilocarpine-induced status epilepticus assessed as alpha at 20 mg/kg, po for 10 days by EEG method relative to control; type: functional; details: time 10 day; summary of the method: as §1
[17] = target: T1, Receptor tyrosine-protein kinase erbB-2; test: Inhibition of HER2 (unknown origin); summary of the method: as §3
HCT-116 [18] = test: Induction of apoptosis in human HCT-116 cells assessed as increase in early apoptotic cells at IC50 concentration after 24 hrs by annexin-V-FITC/PI staining based flow cytometric analysis; type: functional
Mus musculus [19] = test: Anticonvulsant activity against mouse model of LiCa/pilocarpine-induced status epilepticus assessed as GSH level in brain at 20 mg/kg, po for 10 days by calorimetric method relative to control; type: functional; details: time 10 day; summary of the method: as §1
HCT-116 [20] = test: Induction of cell cycle arrest in human HCT-116 cells assessed as cell accumulation at S phase at IC50 concentration after 24 hrs by propidium iodide staining based flow cytometric analysis (reference value: 37.66%); type: functional
Mus musculus [21] = test: Anticonvulsant activity against mouse model of LiCa/pilocarpine-induced status epilepticus assessed as theta at 20 mg/kg, po for 10 days by EEG method relative to control; type: functional; details: time 10 day; summary of the method: as §1
HCT-116 [22] = test: Induction of cell cycle arrest in human HCT-116 cells assessed as cell accumulation at pre-G1 phase at IC50 concentration after 24 hrs by propidium iodide staining based flow cytometric analysis (reference value: 2.02%); type: functional
HCT-116 [23] = test: Induction of apoptosis in human HCT-116 cells assessed as decrease in Bcl-2 protein expression at IC50 concentration after 24 hrs by ELISA; type: functional; summary of the method: as §2
HCT-116 [24] = test: Induction of apoptosis in human HCT-116 cells assessed as late apoptotic cells at IC50 concentration after 24 hrs by annexin-V-FITC/PI staining based flow cytometric analysis (reference value: 1.31%); type: functional
HCT-116 [25] = test: Induction of cell cycle arrest in human HCT-116 cells assessed as cell increase in accumulation at G2/M phase at IC50 concentration after 24 hrs by propidium iodide staining based flow cytometric analysis; type: functional
Mus musculus [26] = test: Anticonvulsant activity against mouse model of LiCa/pilocarpine-induced status epilepticus assessed as MDA level in brain at 20 mg/kg, po for 10 days by calorimetric method relative to control; type: functional; details: time 10 day; summary of the method: as §1
Mus musculus [27] = test: Anticonvulsant activity against mouse model of LiCa/pilocarpine-induced status epilepticus assessed as spectral edge frequency at 20 mg/kg, po for 10 days by EEG method relative to control; type: functional; details: time 10 day; summary of the method: as §1
Mus musculus [28] = test: Anticonvulsant activity against mouse model of LiCa/pilocarpine-induced status epilepticus assessed as mean power frequency at 20 mg/kg, po for 10 days by EEG method relative to control; type: functional; details: time 10 day; summary of the method: as §1
WI-38 = test: Cytotoxicity against human WI-38 cells assessed as reduction in cell viability after 48 hrs by MTT assay; type: cell-based; details: WI-38, 48 h
Summary of the method: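 Cells from ATCC grown in DMEM with 10% FBS, insulin and 1% penicillin-streptomycin. Plated at 1.2-1.8 × 10,000 cells/well for 24 h, then exposed to compounds in DMSO vehicle for 48 h. MTT 0.5 mg/ml added for 2 h; absorbance read at 570 nm. Experiments run in triplicate.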

Mus musculus [29] = test: Anticonvulsant activity against mouse model of LiCa/pilocarpine-induced status epilepticus assessed as total power at 20 mg/kg, po for 10 days by EEG method relative to control; type: functional; details: time 10 day; summary of the method: as §1
Mus musculus [30] = test: Anticonvulsant activity against mouse model of LiCa/pilocarpine-induced status epilepticus assessed as GABA level in brain at 20 mg/kg, po for 10 days by ELISA relative to control; type: functional; details: time 10 day; summary of the method: as §1
[31] = target: Epidermal growth factor receptor (Homo sapiens, UniProt P00533, T790M); test: Inhibition of EGFR T790M mutant (unknown origin)
Chain of Epidermal growth factor receptor (P00533 25-1210 T790M limits assumed): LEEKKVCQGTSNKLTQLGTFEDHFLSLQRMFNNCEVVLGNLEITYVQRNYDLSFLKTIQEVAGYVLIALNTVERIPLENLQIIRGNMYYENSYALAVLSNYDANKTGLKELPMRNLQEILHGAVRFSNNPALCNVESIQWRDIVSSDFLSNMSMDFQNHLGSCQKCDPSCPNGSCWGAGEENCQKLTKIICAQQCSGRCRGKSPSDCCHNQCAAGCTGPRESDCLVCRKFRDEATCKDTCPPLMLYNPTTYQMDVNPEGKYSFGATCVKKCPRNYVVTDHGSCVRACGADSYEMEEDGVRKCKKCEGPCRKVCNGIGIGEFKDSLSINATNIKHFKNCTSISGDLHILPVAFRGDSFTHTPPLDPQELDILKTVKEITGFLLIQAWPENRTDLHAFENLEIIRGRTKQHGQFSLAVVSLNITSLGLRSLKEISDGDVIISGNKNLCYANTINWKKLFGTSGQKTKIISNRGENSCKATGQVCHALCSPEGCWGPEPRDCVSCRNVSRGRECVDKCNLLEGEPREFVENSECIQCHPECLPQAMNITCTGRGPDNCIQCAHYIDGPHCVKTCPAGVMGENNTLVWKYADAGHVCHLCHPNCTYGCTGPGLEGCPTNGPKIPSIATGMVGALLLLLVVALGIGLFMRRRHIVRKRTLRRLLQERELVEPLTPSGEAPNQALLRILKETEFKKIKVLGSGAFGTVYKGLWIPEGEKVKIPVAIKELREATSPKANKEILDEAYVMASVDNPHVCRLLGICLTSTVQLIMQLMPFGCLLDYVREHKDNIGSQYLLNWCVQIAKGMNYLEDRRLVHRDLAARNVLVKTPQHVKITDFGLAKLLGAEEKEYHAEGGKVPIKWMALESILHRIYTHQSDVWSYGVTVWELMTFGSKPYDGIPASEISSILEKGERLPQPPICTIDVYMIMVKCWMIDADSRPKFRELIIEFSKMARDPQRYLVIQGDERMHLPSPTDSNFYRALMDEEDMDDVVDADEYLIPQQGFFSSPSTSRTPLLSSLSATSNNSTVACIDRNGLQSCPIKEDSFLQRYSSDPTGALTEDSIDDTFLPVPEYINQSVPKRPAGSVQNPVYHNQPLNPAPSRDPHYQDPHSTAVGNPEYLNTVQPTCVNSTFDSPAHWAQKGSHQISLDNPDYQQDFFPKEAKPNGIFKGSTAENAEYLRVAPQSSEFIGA

Mus musculus [32] = test: Anticonvulsant activity against mouse model of LiCa/pilocarpine-induced status epilepticus assessed as amplitude density at 20 mg/kg, po for 10 days by EEG method relative to control; type: functional; details: time 10 day; summary of the method: as §1

Structure (SMILES): Cc1ccc(C2=N/C(=C/c3ccc(Cl)cc3)C(=O)NN2C(=O)Cc2nc3c(c(C)nn3-c3ccccc3)c(=O)[nH]2)cc1
- Activity (HCT-116 [1]): 45.94%
- fold change (FC) (HCT-116 [2]): 2
- Activity (Mus musculus [3]): 176.8%
- Activity (Mus musculus [4]): 50.22%
- Activity (Mus musculus [5]): 229.74%
- fold change (FC) (HCT-116 [6]): 16.5
- inhibition [7]: 72.6%
- Activity (HCT-116 [8]): 10.37%
- fold change (FC) (HCT-116 [9]): 6.9
- Activity (HCT-116 [10]): Active
- Activity (Mus musculus [11]): -37.61%
- Activity (Mus musculus [12]): 121.31%
- Activity (HCT-116 [13]): 22.64%
- fold change (FC) (HCT-116 [14]): 20
- fold change (FC) (HCT-116 [15]): 18.5
- Activity (Mus musculus [16]): 31.95%
- IC50 [17]: 634 nM
- fold change (FC) (HCT-116 [18]): 30.79
- Activity (Mus musculus [19]): 134.61%
- Activity (HCT-116 [20]): 31.42%
- Activity (Mus musculus [21]): 44.83%
- Activity (HCT-116 [22]): 17.35%
- fold change (FC) (HCT-116 [23]): 3.8
- Activity (HCT-116 [24]): 2.72%
- fold change (FC) (HCT-116 [25]): 2.98
- Activity (Mus musculus [26]): -57.67%
- Activity (Mus musculus [27]): -16.14%
- Activity (Mus musculus [28]): -24.4%
- IC50 (WI-38): 29.4 nM
- Activity (Mus musculus [29]): 2.62%
- Activity (Mus musculus [30]): 56.77%
- IC50 [31]: 422 nM
- Activity (Mus musculus [32]): 62.01%
